Source: ChEMBL document CHEMBL5058577, “EUbOPEN Chemogenomics Library 2 (Multiplex)” (2022)

Tested on: Fibroblast
Assay: Multiplex assay against human fibroblast
Format: toxicity, cell-based
In short: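 At seeding, live cells were stained with Hoechst33342, BioTracker Green Microtubule Cytoskeleton Dye, MitoTracker Red and Annexin V Alexa Fluor 680. After compound addition they were imaged on a CQ1 microscope at 37°C and 5% CO2, and CellPathfinder machine-learning gating sorted them into Hoechst high-intensity objects or normal cells, with normal cells further split into healthy, pyknosed or fragmented nuclei and pyknosed cells into mitotic or apoptotic. Tubulin, mitochondrial-mass and membrane-permeability phenotypes are given as per cents of cells with healthy nuclei.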

[1] = 12 h, 1 µM, compound concentration 1 uM, replicate 1
[2] = 12 h, 1 µM, compound concentration 1 uM, replicate 2
[3] = 12 h, 10 µM, compound concentration 10 uM, replicate 1
[4] = 12 h, 10 µM, compound concentration 10 uM, replicate 2
[5] = 24 h, 1 µM, compound concentration 1 uM, replicate 1
[6] = 24 h, 1 µM, compound concentration 1 uM, replicate 2
[7] = 24 h, 10 µM, compound concentration 10 uM, replicate 1
[8] = 24 h, 10 µM, compound concentration 10 uM, replicate 2
[9] = 48 h, 1 µM, compound concentration 1 uM, replicate 1
[10] = 48 h, 1 µM, compound concentration 1 uM, replicate 2
[11] = 48 h, 10 µM, compound concentration 10 uM, replicate 1
[12] = 48 h, 10 µM, compound concentration 10 uM, replicate 2

In the case of `Cc1cccc(NC(=O)CN2CCC(c3ccccn3)CC2)c1.Cl.Cl`, the “Population Apoptotic (%)” value [1] is reported as 47%, the “Population Fragmented Nuclei (%)” value [1] is reported as 16% and the “Population Healthy Nuclei (%)” value [1] is reported as 70%. The “Population Hoechst High Intensity Objects (%)” value [1] was 4%, the “Population Membrane Permeable-Phenotype (%)” value [1] was 0% and the “Population Mitochondria Different-Phenotype (%)” value [1] was 6%. The “Population Mitotic Cells (%)” value [1] was 52%, the “Population Normal (%)” value [1] was 95% and the “Population Pyknosed Nuclei (%)” value [1] was 12%. For the same molecule, the “Population Tubulin-Different-Phenotype (%)” value [1] was 34%, the “Total Cell Count” value [1] was 140 and the “Population Apoptotic (%)” value [2] was 33%. The “Population Fragmented Nuclei (%)” value [2] was 25%, the “Population Healthy Nuclei (%)” value [2] was 55% and the “Population Hoechst High Intensity Objects (%)” value [2] was 6%. For the same molecule, the “Population Membrane Permeable-Phenotype (%)” value [2] was 2%, the “Population Mitochondria Different-Phenotype (%)” value [2] was 5% and the “Population Mitotic Cells (%)” value [2] was 66%. For the same molecule, the “Population Normal (%)” value [2] was 93%, the “Population Pyknosed Nuclei (%)” value [2] was 19% and the “Population Tubulin-Different-Phenotype (%)” value [2] was 35%. The “Total Cell Count” value [2] was 232, the “Population Apoptotic (%)” value [3] was 59% and the “Population Fragmented Nuclei (%)” value [3] was 8%. The “Population Healthy Nuclei (%)” value [3] was 78%, the “Population Hoechst High Intensity Objects (%)” value [3] was 10% and the “Population Membrane Permeable-Phenotype (%)” value [3] was 1%. The “Population Mitochondria Different-Phenotype (%)” value [3] was 7%, the “Population Mitotic Cells (%)” value [3] was 40% and the “Population Normal (%)” value [3] was 89%. The “Population Pyknosed Nuclei (%)” value [3] was 13%, the “Population Tubulin-Different-Phenotype (%)” value [3] was 36% and the “Total Cell Count” value [3] was 229. For the same molecule, the “Population Apoptotic (%)” value [4] was 34%, the “Population Fragmented Nuclei (%)” value [4] was 45% and the “Population Healthy Nuclei (%)” value [4] was 30%. For the same molecule, the “Population Hoechst High Intensity Objects (%)” value [4] was 2%, the “Population Membrane Permeable-Phenotype (%)” value [4] was 6% and the “Population Mitochondria Different-Phenotype (%)” value [4] was 10%. The “Population Mitotic Cells (%)” value [4] was 65%, the “Population Normal (%)” value [4] was 98% and the “Population Pyknosed Nuclei (%)” value [4] was 23%. The “Population Tubulin-Different-Phenotype (%)” value [4] was 56%, the “Total Cell Count” value [4] was 100 and the “Population Apoptotic (%)” value [5] was 50%. For the same molecule, the “Population Fragmented Nuclei (%)” value [5] was 18%, the “Population Healthy Nuclei (%)” value [5] was 70% and the “Population Hoechst High Intensity Objects (%)” value [5] was 2%. The “Population Membrane Permeable-Phenotype (%)” value [5] was 0%, the “Population Mitochondria Different-Phenotype (%)” value [5] was 8% and the “Population Mitotic Cells (%)” value [5] was 50%. The “Population Normal (%)” value [5] was 97%, the “Population Pyknosed Nuclei (%)” value [5] was 10% and the “Population Tubulin-Different-Phenotype (%)” value [5] was 25%. For the same molecule, the “Total Cell Count” value [5] was 134, the “Population Apoptotic (%)” value [6] was 40% and the “Population Fragmented Nuclei (%)” value [6] was 26%. The “Population Healthy Nuclei (%)” value [6] was 53%, the “Population Hoechst High Intensity Objects (%)” value [6] was 4% and the “Population Membrane Permeable-Phenotype (%)” value [6] was 4%. The “Population Mitochondria Different-Phenotype (%)” value [6] was 6%, the “Population Mitotic Cells (%)” value [6] was 59% and the “Population Normal (%)” value [6] was 95%. The “Population Pyknosed Nuclei (%)” value [6] was 19%, the “Population Tubulin-Different-Phenotype (%)” value [6] was 30% and the “Total Cell Count” value [6] was 239. For the same molecule, the “Population Apoptotic (%)” value [7] was 64%, the “Population Fragmented Nuclei (%)” value [7] was 11% and the “Population Healthy Nuclei (%)” value [7] was 81%. For the same molecule, the “Population Hoechst High Intensity Objects (%)” value [7] was 7%, the “Population Membrane Permeable-Phenotype (%)” value [7] was 0% and the “Population Mitochondria Different-Phenotype (%)” value [7] was 11%. For the same molecule, the “Population Mitotic Cells (%)” value [7] was 35%, the “Population Normal (%)” value [7] was 92% and the “Population Pyknosed Nuclei (%)” value [7] was 6%. The “Population Tubulin-Different-Phenotype (%)” value [7] was 38%, the “Total Cell Count” value [7] was 217 and the “Population Apoptotic (%)” value [8] was 42%. For the same molecule, the “Population Fragmented Nuclei (%)” value [8] was 45%, the “Population Healthy Nuclei (%)” value [8] was 34% and the “Population Hoechst High Intensity Objects (%)” value [8] was 0%. For the same molecule, the “Population Membrane Permeable-Phenotype (%)” value [8] was 11%, the “Population Mitotic Cells (%)” value [8] was 57% and the “Population Normal (%)” value [8] was 100%. The “Population Pyknosed Nuclei (%)” value [8] was 20%, the “Population Tubulin-Different-Phenotype (%)” value [8] was 50% and the “Total Cell Count” value [8] was 105. The “Population Apoptotic (%)” value [9] was 80%, the “Population Fragmented Nuclei (%)” value [9] was 25% and the “Population Healthy Nuclei (%)” value [9] was 63%. The “Population Hoechst High Intensity Objects (%)” value [9] was 3%, the “Population Membrane Permeable-Phenotype (%)” value [9] was 1% and the “Population Mitochondria Different-Phenotype (%)” value [9] was 3%. The “Population Mitotic Cells (%)” value [9] was 20%, the “Population Normal (%)” value [9] was 96% and the “Population Pyknosed Nuclei (%)” value [9] was 11%. The “Population Tubulin-Different-Phenotype (%)” value [9] was 28%, the “Total Cell Count” value [9] was 138 and the “Population Apoptotic (%)” value [10] was 60%. The “Population Fragmented Nuclei (%)” value [10] was 31%, the “Population Healthy Nuclei (%)” value [10] was 55% and the “Population Membrane Permeable-Phenotype (%)” value [10] was 4%. For the same molecule, the “Population Mitotic Cells (%)” value [10] was 39%, the “Population Pyknosed Nuclei (%)” value [10] was 12% and the “Population Tubulin-Different-Phenotype (%)” value [10] was 35%. For the same molecule, the “Total Cell Count” value [10] was 229, the “Population Apoptotic (%)” value [11] was 76% and the “Population Fragmented Nuclei (%)” value [11] was 17%. The “Population Healthy Nuclei (%)” value [11] was 75%, the “Population Hoechst High Intensity Objects (%)” value [11] was 7% and the “Population Membrane Permeable-Phenotype (%)” value [11] was 2%. The “Population Mitochondria Different-Phenotype (%)” value [11] was 5%, the “Population Mitotic Cells (%)” value [11] was 23% and the “Population Normal (%)” value [11] was 92%. For the same molecule, the “Population Pyknosed Nuclei (%)” value [11] was 7%, the “Population Tubulin-Different-Phenotype (%)” value [11] was 44% and the “Total Cell Count” value [11] was 238. The “Population Apoptotic (%)” value [12] was 28%, the “Population Fragmented Nuclei (%)” value [12] was 54% and the “Population Healthy Nuclei (%)” value [12] was 39%. The “Population Hoechst High Intensity Objects (%)” value [12] was 1%, the “Population Mitochondria Different-Phenotype (%)” value [12] was 16% and the “Population Mitotic Cells (%)” value [12] was 71%. For the same molecule, the “Population Normal (%)” value [12] was 98%, the “Population Pyknosed Nuclei (%)” value [12] was 6% and the “Population Tubulin-Different-Phenotype (%)” value [12] was 61%. For the same molecule, the “Total Cell Count” value [12] was 109.
